We go through one molecule from ChEMBL document CHEMBL5661970 (Cancer Res, 2006).

The structures appear in SMILES notation. pIC50: −log10 of the molar value. Active and inactive are the calls of the source. The rule behind the calls is not given here. Bounds are passed on as bounds.

In data set [1] the target is Platelet-derived growth factor receptor beta (Homo sapiens, UniProt P09619). Description: Inhibition of PDGFR-beta (unknown origin) in presence of ATP.
In data set [2] the test system is HUVEC. Nature of the data set: Antiproliferative activity against VEGF-induced human HUVEC cells assessed as cell viability incubated for 72 hrs by WST-1 assay.
The subject of data set [3] is HUVEC. Description: Inhibition of cell migration in VEGF-induced serum-starved human HUVEC cells at 1 nmol/L incubated for 22 hrs by calcein AM staining based fluorescence plate reader analysis relative to control. It counts as functional. The gist of the method:
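HUVECs starved 5 h in EBM-2 with 0.1% BSA, placed in upper chamber of microchamber plate; lower chamber held 10 ng/mL VEGF, 0.1% FBS, 0.1% BSA. Compound in both chambers. After 22 h, migrated cells stained with 4 μg/mL calcein AM, read at 485/530 nm; 100%/0% set with/without VEGF in 0.1% DMSO; n = 10.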

The subject of the next data set is MDA-MB-231. Nature of the data set: Antitumor activity against human MDA-MB-231 cells xenografted in gamma-irradiation induced RH-rnu/rnu athymic rat assessed as tumor growth inhibition at 0.2 mg/kg, po administered once daily for 2 weeks and measured on day 14 relative to control. It counts as functional. The conditions noted are these: MDA-MB-231, light or radiation study, 336 h, read-out: TGI. The gist of the method: (§1)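 Rats were γ-irradiated with 7 Gy whole body, and 24 h later received s.c. tumor cells. Fragments (20-30 mg) from ~1,500 mm3 tumors were then implanted s.c. into irradiated athymic rats. Oral dosing at 0.2 or 1 mg/kg or vehicle ran once daily for 2 weeks from day 0. Tumors were measured with calipers twice weekly (length×width²×0.5). TGI% was taken versus vehicle on day 14 (BxPC-3: day 13), with an unpaired t test on RTV.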

In data set [4] the test system is ZR-75-1. Nature of the data set: Antitumor activity against human ZR-75-1 cells xenografted in gamma-irradiation induced RH-rnu/rnu athymic rat assessed as tumor growth inhibition at 0.2 mg/kg, po administered once daily for 2 weeks and measured on day 14 relative to control. It counts as functional. The conditions noted are these: ZR-75-1, light or radiation study, 336 h, read-out: TGI.

Data set [5] concerns ZR-75-1. Description: Antitumor activity against human ZR-75-1 cells xenografted in gamma-irradiation induced RH-rnu/rnu athymic rat assessed as tumor growth inhibition at 1.0 mg/kg, po administered once daily for 2 weeks and measured on day 14 relative to control. The conditions noted are these: ZR-75-1, light or radiation study, 336 h, read-out: TGI. It counts as functional.

The next data set concerns BXPC-3. Nature of the data set: Antitumor activity against human BXPC-3 cells xenografted in gamma-irradiation induced RH-rnu/rnu athymic rat assessed as tumor growth inhibition at 1.0 mg/kg, po administered once daily for 2 weeks and measured on day 13 relative to control. It counts as functional. Conditions: BXPC-3, light or radiation study, 336 h, read-out: TGI. The procedure, abridged:
as §1

The next data set relates to DU-145. Nature of the data set: Antitumor activity against human DU-145 cells xenografted in gamma-irradiation induced RH-rnu/rnu athymic rat assessed as tumor growth inhibition at 0.2 mg/kg, po administered once daily for 2 weeks and measured on day 14 relative to control. It counts as functional. Conditions: DU-145, light or radiation study, 336 h, read-out: TGI. The procedure, abridged: as §1

Another data set has as its system PC-3. Description: Antitumor activity against human PC-3 cells xenografted in gamma-irradiation induced RH-rnu/rnu athymic rat assessed as tumor growth inhibition at 0.2 mg/kg, po administered once daily for 2 weeks and measured on day 14 relative to control. The data set is classed as functional. The conditions noted are these: PC-3, light or radiation study, 336 h, read-out: TGI.

Data set [6] is described as follows: Antitumor activity against human CGL-9 cells xenografted in gamma-irradiation induced RH-rnu/rnu athymic rat assessed as tumor growth inhibition at 0.2 mg/kg, po administered once daily for 2 weeks and measured on day 14 relative to control. It counts as functional. The conditions noted are these: CGL-9, light or radiation study, 336 h, read-out: TGI. The gist of the method: as §1

For a further data set, the system named is CAKI-1. Description: Antitumor activity against human CAKI-1 cells xenografted in gamma-irradiation induced RH-rnu/rnu athymic rat assessed as tumor growth inhibition at 1.0 mg/kg, po administered once daily for 2 weeks and measured on day 14 relative to control. The data set is classed as functional. The conditions noted are these: CAKI-1, light or radiation study, 336 h, read-out: TGI. The procedure, abridged:
as §1

For data set [7], the system named is Calu-6. Description: Antitumor activity against human Calu-6 cells xenografted in RH-rnu/rnu athymic rat assessed as decrease in capillary permeability in tumor at 0.2 mg/kg, po measured on day 13 by DCE-MRI analysis relative to control. The data set is classed as functional. Details: scale not given: the % may be the effect or the level left.
The test system of data set [8] is Calu-6. Nature of the data set: Antitumor activity against human Calu-6 cells xenografted in RH-rnu/rnu athymic rat assessed as capillary permeability in tumor measured on day 21 by DCE-MRI analysis. The data set is classed as functional, cell-based.
Data set [9] has as its system Calu-6. Nature of the data set: Antitumor activity against human Calu-6 cells xenografted in RH-rnu/rnu athymic rat assessed as increased ratio of enlarged vessels with >100 uM diameter in tumor at 0.2 mg/kg, po administered for 14 days by H33342 dye based fluorescence microscopic analysis relative to control. It counts as functional. Conditions: time 14 day. The gist of the method: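 Calu-6 tumor-bearing athymic rats, three per group, received oral drug at 0.2 or 1 mg/kg or vehicle on days 0-13. They were killed 1 min after i.v. H33342 at 20 mg/kg on day 13. 10 µm cryosections were cut from five tumor levels at least 200 µm apart and examined under UV epifluorescence. The major axis of fluorescent halos around vessels was measured by image analysis, with a Mann-Whitney test.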

A short description of data set [10]: AUC (0-infinity) in F344/N JcL-rnu athymic rat at 0.04 mg/kg, po measured upto 72 hrs by HPLC-MS/MS analysis. The data set is classed as ADME, organism-based. Conditions: in vivo. The gist of the method:
(§2)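 Female athymic rats, four per group, given a single oral dose suspended in 0.5% methyl cellulose in water. Tail-vein blood was drawn at set times up to 72 h. Serum was spiked with internal standard, deproteinated with acetonitrile and analysed by HPLC-MS/MS. AUCinf came from noncompartmental analysis.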

Data set [11] can be described thus: AUC (0-infinity) in F344/N JcL-rnu athymic rat at 0.2 mg/kg, po measured upto 72 hrs by HPLC-MS/MS analysis. It counts as ADME, organism-based. Conditions: in vivo. The procedure, abridged: as §2
Data set [12] in a line: AUC (0-infinity) in F344/N JcL-rnu athymic rat at 5 mg/kg, po measured upto 72 hrs by HPLC-MS/MS analysis. It counts as ADME, organism-based. The conditions noted are these: in vivo. The gist of the method:
as §2

The nature of data set [13]: Half life in F344/N JcL-rnu athymic rat at 0.2 mg/kg, po measured upto 72 hrs by HPLC-MS/MS analysis. The data set is classed as ADME, organism-based. Conditions: in vivo. The procedure, abridged:
(§3)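 Female F344/N JcL-rnu rats, four per group, single p.o. dose suspended in 0.5% methyl cellulose. Tail-vein blood sampled at set times to 72 h. Serum spiked with internal standard, deproteinated with acetonitrile, analysed by HPLC-MS/MS. Parameters derived by noncompartmental analysis.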

The nature of data set [14]: Cmax in F344/N JcL-rnu athymic rat at 0.2 mg/kg, po measured upto 72 hrs by HPLC-MS/MS analysis. It counts as ADME, organism-based. The conditions noted are these: in vivo. The gist of the method:
as §3

Data set [15] has as its system A549. Description: Antitumor activity against human A549 cells xenografted in F344/N Jcl-rnu athymic rat assessed as tumor regression at 0.2 mg/kg, po relative to control.
Data set [16] relates to A549. Nature of the data set: Antitumor activity against human A549 cells xenografted in F344/N Jcl-rnu athymic rat assessed as tumor regression at 1.0 mg/kg, po relative to control.
Data set [17] relates to Calu-6. Description: Antitumor activity against human Calu-6 cells xenografted in RH-rnu/rnu athymic rat assessed as tumor growth inhibition at 0.2 mg/kg, po administered once daily for 6 to 21 days by DCE-MRI analysis. Conditions: time 6-21 day.

Chain of Platelet-derived growth factor receptor beta (P09619 whole entry): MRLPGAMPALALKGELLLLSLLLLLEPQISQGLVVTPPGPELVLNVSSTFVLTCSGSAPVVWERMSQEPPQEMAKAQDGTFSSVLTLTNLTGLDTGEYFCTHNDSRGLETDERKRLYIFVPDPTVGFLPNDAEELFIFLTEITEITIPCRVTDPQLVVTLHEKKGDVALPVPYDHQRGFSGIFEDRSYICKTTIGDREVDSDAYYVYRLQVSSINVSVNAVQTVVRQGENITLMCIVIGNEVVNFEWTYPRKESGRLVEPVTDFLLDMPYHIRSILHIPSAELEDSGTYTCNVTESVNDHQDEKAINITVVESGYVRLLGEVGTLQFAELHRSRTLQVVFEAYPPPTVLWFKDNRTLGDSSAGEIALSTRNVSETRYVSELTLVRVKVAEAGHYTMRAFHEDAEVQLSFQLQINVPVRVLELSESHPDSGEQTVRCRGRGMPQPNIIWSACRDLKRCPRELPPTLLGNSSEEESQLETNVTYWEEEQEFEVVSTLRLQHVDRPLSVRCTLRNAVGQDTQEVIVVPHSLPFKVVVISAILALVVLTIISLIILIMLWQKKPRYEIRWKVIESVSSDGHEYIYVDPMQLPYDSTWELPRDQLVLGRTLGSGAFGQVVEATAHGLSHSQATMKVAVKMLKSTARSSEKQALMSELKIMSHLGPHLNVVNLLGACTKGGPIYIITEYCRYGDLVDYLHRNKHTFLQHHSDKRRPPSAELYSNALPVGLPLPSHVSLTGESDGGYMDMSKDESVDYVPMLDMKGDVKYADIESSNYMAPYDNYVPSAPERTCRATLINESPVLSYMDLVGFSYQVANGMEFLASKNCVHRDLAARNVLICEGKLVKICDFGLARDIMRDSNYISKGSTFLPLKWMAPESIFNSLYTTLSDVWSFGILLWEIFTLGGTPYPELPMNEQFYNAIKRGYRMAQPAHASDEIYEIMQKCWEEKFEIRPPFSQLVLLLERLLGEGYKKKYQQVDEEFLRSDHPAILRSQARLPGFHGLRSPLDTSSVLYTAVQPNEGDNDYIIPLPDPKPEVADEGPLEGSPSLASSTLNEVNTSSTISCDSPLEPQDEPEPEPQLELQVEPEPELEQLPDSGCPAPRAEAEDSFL

For `COc1cc2nccc(Oc3ccc(NC(=O)Nc4cc(C)on4)c(Cl)c3)c2cc1OC` [TIVOZANIB], the pIC50 in [1] is 7.31; with HUVEC [2] it was 9.17. Also, the inhibition at 0.001 µM in the data set with HUVEC [3] was about 40%. The inhibition in vivo at 0.2 mg/kg came to 77% with MDA-MB-231; 77.2% in the data set on ZR-75-1 [4]; 90.6% in the data set on DU-145; 73.6% in the data set on PC-3; 46% in data set [6]. In addition, the inhibition in vivo at 1 mg/kg in the data set on ZR-75-1 [5] is 94.3%; in the data set with BXPC-3, 93.5%; with CAKI-1, over 100%. In addition, the Activity with Calu-6 [7] came out at 45%; in the data set with Calu-6 [9], 24.3%. Moreover, in the data set on Calu-6 [8], the outcome was inactive. The area under the curve AUC(0-inf) was 340 ng·h/mL in [10], 1640 ng·h/mL in data set [11] and 44500 ng·h/mL in [12]. Further, in data set [13], the half-life was 7.78 h. Moreover, the Cmax in data set [14] came to 108 ng/mL. Moreover, the tumor regression % at 0.2 mg/kg with A549 [15] turned out to be 2%. For the same molecule, in the data set on A549 [16], the tumor regression % at 1 mg/kg was 33%. Besides, the result in the data set on Calu-6 [17] was Active.
